Experimental data as given in ChEMBL document CHEMBL1629529, “Design, synthesis, and evaluation of diarylpyridines and diarylanilines as potent non-nucleoside HIV-1 reverse transcriptase inhibitors” (J Med Chem, 2010).

How the values were obtained:
[1] = test system: Human immunodeficiency virus 1; test: Antiviral activity against HIV1; assay type: functional, organism-based
[2] = Cytotoxicity in human TZM-bl cells after 4 day by XTT assay; assay type: cell-based; details: 96 h
[3] = test system: Human immunodeficiency virus 1; test: Antiviral activity against HIV1 3B infected in human MT2 cells assessed as reduction in p24 antigen level after 4 days by ELISA; assay type: functional, organism-based
In short: (§1)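 MT-2 cells (10^4/well) were infected with 100 TCID50 virus in RPMI 1640 with 10% FBS, with or without graded compound concentrations, overnight. Supernatant was then replaced with compound-free medium. On day 4 post-infection, supernatant was mixed 1:1 with 5% Triton X-100 and p24 antigen was quantified by ELISA. Percent inhibition was converted to EC50 with CalcuSyn. Tested at least in triplicate.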

MT2 = test: (§2) Cytotoxicity in human MT2 cells after 4 day by XTT assay; assay type: cell-based; details: mt2, 96 h
In short: (§3)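 MT-2 cells (5 · 10^5/mL) were mixed with an equal volume of graded compound concentrations and incubated 4 days at 37 °C. XTT solution (1 mg/mL) containing 0.02 μM phenazine methosulphate was then added. After 4 h, absorbance at 450 nm was read.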

[4] = test system: Human immunodeficiency virus 1; test: Antiviral activity against HIV1 NL4-3 infected in human TZM-bl cells after 2 days by luciferase reporter gene assay
[5] = Selectivity index, ratio of CC50 for human TZM-bl cells to EC50 for HIV1 NL4-3; assay type: toxicity, cell-based; details: for Ratio CC50/EC50: tzm-bl
[6] = Selectivity index, ratio of CC50 for human MT2 cells to EC50 for HIV1 3B; assay type: toxicity, cell-based; details: for Ratio CC50/EC50: mt2
In short: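 SI = CC50/EC50 (p24 ELISA). XTT (1 mg/mL) containing 0.02 μM PMS was added for 4 h, then absorbance was read at 450 nm. CC50 was calculated with CalcuSyn.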

[7] = test system: Human immunodeficiency virus 1; test: Resistance index, ratio of EC50 for multidrug resistant HIV1 RTMDR to EC50 for wild type HIV1 NL4-3; assay type: functional
[8] = test system: Human immunodeficiency virus 1; test: Antiviral activity against multidrug resistant HIV1 A17 containing reverse transcripatseK103N and Y181C mutation infected in human MT2 cells assessed as reduction in p24 antigen level after 4 days by ELISA; assay type: functional, organism-based; details: Human immunodeficiency virus 1, A17, MT2, 96 h; in short: as §1
[9] = test system: Human immunodeficiency virus 1; test: Resistance index, ratio of EC50 for multidrug resistant HIV1 A17 to EC50 for wild type HIV1 3B; assay type: functional
[10] = test system: Human immunodeficiency virus 1; test: Antiviral activity against multidrug resistant HIV1 RTMDR containing reverse transcriptase L74V, M41L, V106A and T215Y mutant infected in human TZM-bl cells after 2 days by luciferase reporter gene assay; details: Human immunodeficiency virus 1, RTMDR, 48 h
[11] = as §2; assay type: cell-based; details: MT2 cells; in short: as §3
[12] = test system: Human immunodeficiency virus 1; test: Antiviral activity against multidrug resistant HIV1 RTMDR containing reverse transcriptase L74V, M41L, V106A and T215Y mutant infected in human TZM-bl cells after 4 days by luciferase reporter gene assay; assay type: functional, organism-based; details: Human immunodeficiency virus 1, RTMDR, 96 h
[13] = Human immunodeficiency virus 1, 3B, MT2, 96 h, read-out: EC50
[14] = Human immunodeficiency virus 1, NL4-3, TZM-bl, 48 h, read-out: EC50

SMILES | EC50 [1] [nM] | CC50 [2] [µM] | EC50 [3, 13] [nM] | CC50 (MT2) [µM] | EC50 [4, 14] [nM] | Ratio CC50/EC50 [5] | Ratio CC50/EC50 [6] | Ratio EC50 [7] | EC50 [8] [nM] | Ratio EC50 [9] | EC50 [10] [nM] | CC50 at 96 h [11] [µM] | EC50 ([4]; tzm-bl) | EC50 [12] [nM] | EC50 ([3]; mt2) | selectivity ratio ([6]; MT2 cells, read-out: Ratio CC50/EC50) | selectivity ratio ([5]; TZM-bl cells, read-out: Ratio CC50/EC50)
Cc1cc(C#N)cc(C)c1Oc1cc(Nc2ccc(C#N)cc2)c(N)cc1[N+](=O)[O-] | 3 |  |  |  |  |  |  |  |  |  |  |  |  |  |  |  | 
CC(=O)/C=C/c1cc(C)c(Oc2cc(Nc3ccc(C#N)cc3)c(N)cc2[N+](=O)[O-])c(C)c1 |  | 5.88 | 47 | 22.6 | 6.33 |  |  |  |  |  |  |  |  |  |  |  | 
Cc1cc(Br)cc(C)c1Oc1ccc(N)c(Nc2ccc(C#N)cc2)n1 |  | 15.5 | 33 | 9.61 | 7.29 | 2132 | 291 | 0.93 | 3490 | 106 | 6.8 |  |  |  |  |  | 
Cc1cc(Br)cc(C)c1Oc1ccc([N+](=O)[O-])c(Nc2ccc(C#N)cc2)n1 |  | > 45.7 | 45 | 65.1 | 50.2 | > 909 | 1447 | 1.55 | > 10000 | >222 | 77.6 |  |  |  |  |  | 
C=CCc1cc(C)c(Oc2ccc([N+](=O)[O-])c(Nc3ccc(C#N)cc3)n2)c(C)c1 |  |  | 1340 |  |  |  | 27.37 |  |  |  |  | 39.7 | Not Active |  |  |  | 
C=CCc1cc(C)c(Oc2ccc(N)c(Nc3ccc(C#N)cc3)n2)c(C)c1 |  | 8.46 | 67 | 14 | 6.89 | 1228 | 209 | 2.23 | > 10000 | > 149 |  |  |  | 15.4 |  |  | 
Cc1cc(C#CC2CC2)cc(C)c1Oc1ccc([N+](=O)[O-])c(Nc2ccc(C#N)cc2)n1 |  |  |  |  | > 47200 |  |  |  |  |  |  |  |  |  | Not Active |  | 
Cc1cc(C#CC2CC2)cc(C)c1Oc1ccc(N)c(Nc2ccc(C#N)cc2)n1 |  | 7.45 | 410 | 5.71 | 91.2 | 82 | 14 | 1.34 | > 10000 | > 24 |  |  |  | 121 |  |  | 
Cc1cc(C(O)C[N+](=O)[O-])cc(C)c1Oc1ccc([N+](=O)[O-])c(Nc2ccc(C#N)cc2)n1 (stereo not drawn) |  | > 44.5 | 1710 | 27.1 | 308 | > 145 | 16 |  |  |  |  |  |  |  |  |  | 
Cc1cc(C(O)C[N+](=O)[O-])cc(C)c1Oc1ccc(N)c(Nc2ccc(C#N)cc2)n1.Cl (stereo not drawn) |  | 7.02 | 68 | 20.6 | 10.1 | 695 | 303 |  |  |  |  |  |  |  |  |  | 
Cc1cc(/C=C/C(=O)O)cc(C)c1Oc1ccc([N+](=O)[O-])c(Nc2ccc(C#N)cc2)n1 |  | 27.8 | 8120 | 34.8 | 14900 |  |  |  |  |  |  |  |  |  |  |  | 
Cc1cc(/C=C/C(=O)O)cc(C)c1Oc1ccc(N)c(Nc2ccc(C#N)cc2)n1 |  | 18 | 630 | 15.7 | 600 |  |  |  |  |  |  |  |  |  |  |  | 
CC(=O)/C=C/c1cc(C)c(Oc2ccc([N+](=O)[O-])c(Nc3ccc(C#N)cc3)n2)c(C)c1 |  | > 46.7 | 608 | > 47.9 | 24.4 |  |  |  |  |  |  |  |  |  |  |  | 
CC(=O)CCc1cc(C)c(Oc2ccc(N)c(Nc3ccc(C#N)cc3)n2)c(C)c1 |  | 9.25 | 55 | 18.4 | 1.95 | 4744 |  | 1.64 | 730 | 13 |  |  |  | 3.2 |  | 1840 | 
Cc1cc(/C=C/C#N)cc(C)c1Oc1ccc([N+](=O)[O-])c(Nc2ccc(C#N)cc2)n1 |  | > 48.7 | 49 | > 100 | 8 | > 6082 | > 2041 | 1.85 | > 10000 | > 204 |  |  |  | 14.8 |  |  | 
Cc1cc(/C=C/C#N)cc(C)c1Oc1ccc(N)c(Nc2ccc(C#N)cc2)n1 |  | 9.75 | < 14 | 5.63 | 0.71 | 13732 | > 402 | 0.83 | 200 | 14 |  |  |  | 0.59 |  |  | 
Cc1cc(/C=C/C#N)cc(C)c1Oc1ccc([N+](=O)[O-])c(Nc2ccc(C#N)cc2)c1 |  | > 48.8 | 37 | > 100 | 10.4 |  | > 2702 | 1.63 | > 10000 | >270 | 17 |  |  |  |  |  | 4690
Cc1cc(/C=C/C#N)cc(C)c1Oc1ccc(N)c(Nc2ccc(C#N)cc2)c1 |  | 25 | < 14 | 8.83 | 0.55 | 45455 | > 631 | 3.25 | 600 | 43 | 1.79 |  |  |  |  |  | 
CC(=O)/C=C/c1cc(C)c(Oc2cc(Nc3ccc(C#N)cc3)c([N+](=O)[O-])cc2[N+](=O)[O-])c(C)c1 |  | 24.4 | 350 | > 100 | 146 | 167 | > 286 |  |  |  |  |  |  |  |  |  | 
Cc1cc(/C=C/C#N)cc(C)c1Oc1cc(Nc2ccc(C#N)cc2)c([N+](=O)[O-])cc1[N+](=O)[O-] |  | > 44 | 370 | 21.7 | 97.1 | > 453 | 59.35 |  |  |  |  |  |  |  |  |  | 
Cc1cc(/C=C/C#N)cc(C)c1Oc1cc(Nc2ccc(C#N)cc2)c(N)cc1[N+](=O)[O-] |  | > 47.1 | < 14 | 88.2 | 0.38 | > 123842 | > 6298 | 2.29 | 95 | 6.79 |  |  |  | 0.87 |  |  | 
Cc1cc(/C=C/C#N)cc(C)c1Oc1cc(Nc2ccc(C#N)cc2)c(N)cc1N |  | 14.4 | < 14 | 18.9 | 4.3 | 3356 | > 1353 | 0.47 | 3050 | 128 |  |  |  | 2 |  |  | 
C#Cc1cc(C)c(Oc2ccc([N+](=O)[O-])c(Nc3ccc(C#N)cc3)n2)c(C)c1 |  |  |  |  |  |  |  | 1.94 | > 10000 | > 40 |  |  |  | 215 |  |  | 
C#Cc1cc(C)c(Oc2ccc(N)c(Nc3ccc(C#N)cc3)n2)c(C)c1 |  |  |  |  |  |  |  | 1.34 | 1430 | 34 |  |  |  | 9 |  |  | 
Cc1cc(I)cc(C)c1Oc1ccc(N)c(Nc2ccc(C#N)cc2)n1 |  |  |  |  |  |  |  | 0.67 | 1930 | 36 |  |  |  |  |  |  | 
Cc1cc(C#N)cc(C)c1Oc1ccc(N)c(Nc2ccc(C#N)cc2)n1 |  |  | 15 | > 100 |  | 13206 | > 6667 | 1.41 | 390 | 26 |  |  |  |  |  |  | 
Cc1cc(I)cc(C)c1Oc1ccc([N+](=O)[O-])c(Nc2ccc(C#N)cc2)n1 |  |  |  |  |  |  |  | 1.55 | > 10000 | >127 |  |  |  |  |  |  | 
Cc1cc(C#N)cc(C)c1Oc1nc(Nc2ccc(C#N)cc2)nc(N)c1Br [ETRAVIRINE] |  | 8.96 | 41 | 50.7 |  |  |  |  | 330 |  |  |  |  | 1 |  |  | 
